Test results as given in ChEMBL document CHEMBL3407339, “A novel series of thiazolyl-pyrazoline derivatives: synthesis and evaluation of antifungal activity, cytotoxicity and genotoxicity” (Eur J Med Chem, 2015).
Converted amounts (≈) assume the structure as drawn.

Key:
Salmonella typhimurium [1] = assay: Mutagenicity in Salmonella typhimurium TA98 at 5 mg/ml after 48 hrs by AMES MPF assay in absence of Sprague-Dawley rat liver microsomal S9 fraction relative to baseline; type: toxicity, organism-based; conditions: salmonella enterica subsp. enterica serovar typhimurium
Summary of the method: (§1)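 Ames MPF fluctuation test with TA98/TA100. Overnight cultures (37 °C, 14–16 h) mixed with exposure medium; ±Aroclor-1254-induced rat liver S9 (final 4.5% v/v). Compounds in DMSO, 0.156–5 mg/mL. 90 min exposure at 37 °C, then indicator medium; 48 wells per concentration, 48 h at 37 °C, in triplicate. Yellow wells counted; fold induction over baseline (mean + 1 SD of zero-dose control).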

Aspergillus flavus = assay: Antifungal activity against Aspergillus flavus NRRL 980 after 72 hrs by broth microdilution assay; type: functional; conditions: NRRL 980, 72 h
Summary of the method: (§2)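 Compounds dissolved in DMSO, diluted in sterile distilled water from 4 to 0.0039 mg/mL. Molds grown on PDA at 25 °C for 5 days, suspended in double-strength PDB at 10⁵ spores/mL. Incubated at 25 °C for 72 h; mycelial growth read under stereo microscope. MIC = lowest concentration inhibiting visible growth. Ketoconazole reference.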

Aspergillus parasiticus = assay: Antifungal activity against Aspergillus parasiticus NRRL 465 after 72 hrs by broth microdilution assay; type: functional; conditions: NRRL 465, 72 h; summary of the method: as §2
A549 = assay: Antiproliferative activity against human A549 cells after 24 hrs by XTT assay; type: functional, cell-based; conditions: A549, 24 h
Summary of the method: (§3)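 A549 cells in RPMI and NIH/3T3 cells in DMEM, each with fetal calf serum, antibiotics and 7.5% NaHCO₃, at 37 °C, 5% CO₂. Seeded at 20,000 cells/well, 24 h, then compounds added in medium at 500–3.9 doses (final DMSO <0.1%) for 24 h. XTT read after 3 h at 480 nm (ref 680 nm). IC₅₀ by non-linear regression; triplicates; cisplatin control.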

Salmonella typhimurium [2] = assay: Mutagenicity in Salmonella typhimurium TA98 at 0.3125 mg/ml after 48 hrs by AMES MPF assay in presence of Sprague-Dawley rat liver microsomal S9 fraction relative to baseline; type: toxicity, organism-based; conditions: salmonella enterica subsp. enterica serovar typhimurium; summary of the method: as §1
Salmonella typhimurium [3] = assay: Mutagenicity in Salmonella typhimurium TA98 at 2.5 mg/ml after 48 hrs by AMES MPF assay in presence of Sprague-Dawley rat liver microsomal S9 fraction relative to baseline; type: toxicity, organism-based; conditions: salmonella enterica subsp. enterica serovar typhimurium; summary of the method: as §1
Aspergillus niger = assay: Antifungal activity against Aspergillus niger ATCC 1094 after 72 hrs by broth microdilution assay; type: functional; conditions: ATCC 1094, 72 h; summary of the method: as §2
Salmonella typhimurium [4] = assay: Mutagenicity in Salmonella typhimurium TA98 at 0.625 mg/ml after 48 hrs by AMES MPF assay in absence of Sprague-Dawley rat liver microsomal S9 fraction relative to baseline; type: toxicity, organism-based; conditions: salmonella enterica subsp. enterica serovar typhimurium; summary of the method: as §1
Salmonella typhimurium [5] = assay: Mutagenicity in Salmonella typhimurium TA98 at 0.156 mg/ml after 48 hrs by AMES MPF assay in presence of Sprague-Dawley rat liver microsomal S9 fraction relative to baseline; type: toxicity, organism-based; conditions: salmonella enterica subsp. enterica serovar typhimurium; summary of the method: as §1
Pichia kudriavzevii = assay: Antifungal activity against Candida krusei NRLL Y 7179 after 48 hrs by broth microdilution assay; type: functional; conditions: NRLL Y 7179, 48 h
Summary of the method: (§4)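 Broth microdilution of DMSO stocks serially diluted in sterile water (4 to 0.0039 mg/mL). Yeasts grown on SDA at 37 °C for 24 h, suspended in double-strength PDB at 10⁵ spores/mL. Incubated at 37 °C for 48 h, then sprayed with 0.5% aqueous TTC. MIC = lowest concentration inhibiting visible growth. Ketoconazole reference.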

Nakaseomyces glabratus = assay: Antifungal activity against Candida glabrata clinical isolate after 48 hrs by broth microdilution assay; type: functional; summary of the method: as §4
Salmonella typhimurium [6] = assay: Mutagenicity in Salmonella typhimurium TA98 at 0.156 mg/ml after 48 hrs by AMES MPF assay in absence of Sprague-Dawley rat liver microsomal S9 fraction relative to baseline; type: toxicity, organism-based; conditions: salmonella enterica subsp. enterica serovar typhimurium; summary of the method: as §1
Salmonella typhimurium [7] = assay: Mutagenicity in Salmonella typhimurium TA100 at 5 mg/ml after 48 hrs by AMES MPF assay in absence of Sprague-Dawley rat liver microsomal S9 fraction relative to baseline; type: toxicity, organism-based; conditions: salmonella enterica subsp. enterica serovar typhimurium; summary of the method: as §1
Salmonella typhimurium [8] = assay: Mutagenicity in Salmonella typhimurium TA98 at 0.625 mg/ml after 48 hrs by AMES MPF assay in presence of Sprague-Dawley rat liver microsomal S9 fraction relative to baseline; type: toxicity, organism-based; conditions: salmonella enterica subsp. enterica serovar typhimurium; summary of the method: as §1
Salmonella typhimurium [9] = assay: Mutagenicity in Salmonella typhimurium TA100 at 0.625 mg/ml after 48 hrs by AMES MPF assay in absence of Sprague-Dawley rat liver microsomal S9 fraction relative to baseline; type: toxicity, organism-based; conditions: salmonella enterica subsp. enterica serovar typhimurium; summary of the method: as §1
Salmonella typhimurium [10] = assay: Mutagenicity in Salmonella typhimurium TA100 at 2.5 mg/ml after 48 hrs by AMES MPF assay in absence of Sprague-Dawley rat liver microsomal S9 fraction relative to baseline; type: toxicity, organism-based; conditions: salmonella enterica subsp. enterica serovar typhimurium; summary of the method: as §1
Salmonella typhimurium [11] = assay: Mutagenicity in Salmonella typhimurium TA98 at 0.3125 mg/ml after 48 hrs by AMES MPF assay in absence of Sprague-Dawley rat liver microsomal S9 fraction relative to baseline; type: toxicity, organism-based; conditions: salmonella enterica subsp. enterica serovar typhimurium; summary of the method: as §1
Candida albicans = assay: Antifungal activity against Candida albicans ATCC 90028 after 48 hrs by broth microdilution assay; type: functional; conditions: ATCC 90028, 48 h; summary of the method: as §4
Salmonella typhimurium [12] = assay: Mutagenicity in Salmonella typhimurium TA98 at 1.25 mg/ml after 48 hrs by AMES MPF assay in absence of Sprague-Dawley rat liver microsomal S9 fraction relative to baseline; type: toxicity, organism-based; conditions: salmonella enterica subsp. enterica serovar typhimurium; summary of the method: as §1
Salmonella typhimurium [13] = assay: Mutagenicity in Salmonella typhimurium TA100 at 0.156 mg/ml after 48 hrs by AMES MPF assay in presence of Sprague-Dawley rat liver microsomal S9 fraction relative to baseline; type: toxicity, organism-based; conditions: salmonella enterica subsp. enterica serovar typhimurium; summary of the method: as §1
Candida parapsilosis = assay: Antifungal activity against Candida parapsilosis NRLL Y 12696 after 48 hrs by broth microdilution assay; type: functional; conditions: Lodderomyces parapsilosis, NRLL Y 12696, 48 h; summary of the method: as §4
Salmonella typhimurium [14] = assay: Mutagenicity in Salmonella typhimurium TA100 at 1.25 mg/ml after 48 hrs by AMES MPF assay in absence of Sprague-Dawley rat liver microsomal S9 fraction relative to baseline; type: toxicity, organism-based; conditions: salmonella enterica subsp. enterica serovar typhimurium; summary of the method: as §1
Salmonella typhimurium [15] = assay: Mutagenicity in Salmonella typhimurium TA100 at 0.156 mg/ml after 48 hrs by AMES MPF assay in absence of Sprague-Dawley rat liver microsomal S9 fraction relative to baseline; type: toxicity, organism-based; conditions: salmonella enterica subsp. enterica serovar typhimurium; summary of the method: as §1
[Candida] zeylanoides = Antifungal activity against Candida zeylanoides NRLL Y 1774 after 48 hrs by broth microdilution assay; type: functional; conditions: Dujonia zeylanoides, NRLL Y 1774, 48 h; summary of the method: as §4
Salmonella typhimurium [16] = assay: Mutagenicity in Salmonella typhimurium TA100 at 0.625 mg/ml after 48 hrs by AMES MPF assay in presence of Sprague-Dawley rat liver microsomal S9 fraction relative to baseline; type: toxicity, organism-based; conditions: salmonella enterica subsp. enterica serovar typhimurium; summary of the method: as §1
Fusarium solani = assay: Antifungal activity against Fusarium solani NRRL 13414 after 72 hrs by broth microdilution assay; type: functional; conditions: NRRL 13414, 72 h; summary of the method: as §2
Salmonella typhimurium [17] = assay: Mutagenicity in Salmonella typhimurium TA100 at 0.3125 mg/ml after 48 hrs by AMES MPF assay in presence of Sprague-Dawley rat liver microsomal S9 fraction relative to baseline; type: toxicity, organism-based; conditions: salmonella enterica subsp. enterica serovar typhimurium; summary of the method: as §1
Salmonella typhimurium [18] = assay: Mutagenicity in Salmonella typhimurium TA98 at 2.5 mg/ml after 48 hrs by AMES MPF assay in absence of Sprague-Dawley rat liver microsomal S9 fraction relative to baseline; type: toxicity, organism-based; conditions: salmonella enterica subsp. enterica serovar typhimurium; summary of the method: as §1
Salmonella typhimurium [19] = assay: Mutagenicity in Salmonella typhimurium TA100 at 1.25 mg/ml after 48 hrs by AMES MPF assay in presence of Sprague-Dawley rat liver microsomal S9 fraction relative to baseline; type: toxicity, organism-based; conditions: salmonella enterica subsp. enterica serovar typhimurium; summary of the method: as §1
Salmonella typhimurium [20] = assay: Mutagenicity in Salmonella typhimurium TA100 at 0.3125 mg/ml after 48 hrs by AMES MPF assay in absence of Sprague-Dawley rat liver microsomal S9 fraction relative to baseline; type: toxicity, organism-based; conditions: salmonella enterica subsp. enterica serovar typhimurium; summary of the method: as §1
Candida tropicalis = assay: Antifungal activity against Candida tropicalis NRLL Y 12968 after 48 hrs by broth microdilution assay; type: functional; conditions: NRLL Y 12968, 48 h; summary of the method: as §4
Salmonella typhimurium [21] = assay: Mutagenicity in Salmonella typhimurium TA98 at 1.25 mg/ml after 48 hrs by AMES MPF assay in presence of Sprague-Dawley rat liver microsomal S9 fraction relative to baseline; type: toxicity, organism-based; conditions: salmonella enterica subsp. enterica serovar typhimurium; summary of the method: as §1
Salmonella typhimurium [22] = assay: Mutagenicity in Salmonella typhimurium TA98 at 5 mg/ml after 48 hrs by AMES MPF assay in presence of Sprague-Dawley rat liver microsomal S9 fraction relative to baseline; type: toxicity, organism-based; conditions: salmonella enterica subsp. enterica serovar typhimurium; summary of the method: as §1
Salmonella typhimurium [23] = assay: Mutagenicity in Salmonella typhimurium TA100 at 5 mg/ml after 48 hrs by AMES MPF assay in presence of Sprague-Dawley rat liver microsomal S9 fraction relative to baseline; type: toxicity, organism-based; conditions: salmonella enterica subsp. enterica serovar typhimurium; summary of the method: as §1
Salmonella typhimurium [24] = assay: Mutagenicity in Salmonella typhimurium TA100 at 2.5 mg/ml after 48 hrs by AMES MPF assay in presence of Sprague-Dawley rat liver microsomal S9 fraction relative to baseline; type: toxicity, organism-based; conditions: salmonella enterica subsp. enterica serovar typhimurium; summary of the method: as §1
[25] = Cytotoxicity against mouse NIH/3T3 cells after 24 hrs by XTT assay; type: cell-based; conditions: NIH3T3, 24 h; summary of the method: as §3

MIC (Aspergillus flavus): 125 µg/mL (≈ 251 µM)
MIC (Aspergillus parasiticus): 250 µg/mL (≈ 502 µM)
IC50 (A549): > 500 µg/mL
MIC (Aspergillus niger): 250 µg/mL (≈ 502 µM)
MIC (Pichia kudriavzevii): 250 µg/mL (≈ 502 µM)
MIC (Nakaseomyces glabratus): 125 µg/mL (≈ 251 µM)
MIC (Candida albicans): 250 µg/mL (≈ 502 µM)
MIC (Candida parapsilosis): 250 µg/mL (≈ 502 µM)
MIC ([Candida] zeylanoides): 250 µg/mL (≈ 502 µM)
MIC (Fusarium solani): 250 µg/mL (≈ 502 µM)
MIC (Candida tropicalis): 250 µg/mL (≈ 502 µM)
SMILES: Cc1ccc(C2=NN(c3nc(-c4ccc(S(C)(=O)=O)cc4)cs3)C(c3ccc(F)cc3)C2)s1 (stereo unspecified)
fold change (FC) (Salmonella typhimurium [1]): 0.89
fold change (FC) (Salmonella typhimurium [2]): 0.27
fold change (FC) (Salmonella typhimurium [3]): 1.36
fold change (FC) (Salmonella typhimurium [4]): 0.44
fold change (FC) (Salmonella typhimurium [5]): 0.41
fold change (FC) (Salmonella typhimurium [6]): 0.67
fold change (FC) (Salmonella typhimurium [7]): 1.09
fold change (FC) (Salmonella typhimurium [8]): 1.63
fold change (FC) (Salmonella typhimurium [9]): 0.99
fold change (FC) (Salmonella typhimurium [10]): 0.52
fold change (FC) (Salmonella typhimurium [11]): 0.22
fold change (FC) (Salmonella typhimurium [12]): 0.89
fold change (FC) (Salmonella typhimurium [13]): 0.73
fold change (FC) (Salmonella typhimurium [14]): 0.52
fold change (FC) (Salmonella typhimurium [15]): 0.78
fold change (FC) (Salmonella typhimurium [16]): 0.93
fold change (FC) (Salmonella typhimurium [17]): 0.73
fold change (FC) (Salmonella typhimurium [18]): 0.67
fold change (FC) (Salmonella typhimurium [19]): 0.8
fold change (FC) (Salmonella typhimurium [20]): 1.04
fold change (FC) (Salmonella typhimurium [21]): 0.95
fold change (FC) (Salmonella typhimurium [22]): 0.81
fold change (FC) (Salmonella typhimurium [23]): 0.93
fold change (FC) (Salmonella typhimurium [24]): 1.26
IC50 [25]: 374 µg/mL (≈ 751 µM)
